Experimental data published in ChEMBL document CHEMBL5357082, “Identification and Optimization of Small Molecule Pyrazolopyrimidine TLR7 Agonists for Applications in Immuno-oncology” (ACS Med Chem Lett, 2024).
Active and inactive are the calls of the source. No cut-off for these calls is given here.

Columns and labels:
[1] = Clearance in nontumor bearing Balb/C mouse at 0.5 mg/kg; assay type: ADME, organism-based; conditions: in vivo
Toll-like receptor 7 = target: T1, Toll-like receptor 7 (Mus musculus, UniProt P58681); test: Agonist activity at mouse TLR7
T1 sequence (P58681 whole entry): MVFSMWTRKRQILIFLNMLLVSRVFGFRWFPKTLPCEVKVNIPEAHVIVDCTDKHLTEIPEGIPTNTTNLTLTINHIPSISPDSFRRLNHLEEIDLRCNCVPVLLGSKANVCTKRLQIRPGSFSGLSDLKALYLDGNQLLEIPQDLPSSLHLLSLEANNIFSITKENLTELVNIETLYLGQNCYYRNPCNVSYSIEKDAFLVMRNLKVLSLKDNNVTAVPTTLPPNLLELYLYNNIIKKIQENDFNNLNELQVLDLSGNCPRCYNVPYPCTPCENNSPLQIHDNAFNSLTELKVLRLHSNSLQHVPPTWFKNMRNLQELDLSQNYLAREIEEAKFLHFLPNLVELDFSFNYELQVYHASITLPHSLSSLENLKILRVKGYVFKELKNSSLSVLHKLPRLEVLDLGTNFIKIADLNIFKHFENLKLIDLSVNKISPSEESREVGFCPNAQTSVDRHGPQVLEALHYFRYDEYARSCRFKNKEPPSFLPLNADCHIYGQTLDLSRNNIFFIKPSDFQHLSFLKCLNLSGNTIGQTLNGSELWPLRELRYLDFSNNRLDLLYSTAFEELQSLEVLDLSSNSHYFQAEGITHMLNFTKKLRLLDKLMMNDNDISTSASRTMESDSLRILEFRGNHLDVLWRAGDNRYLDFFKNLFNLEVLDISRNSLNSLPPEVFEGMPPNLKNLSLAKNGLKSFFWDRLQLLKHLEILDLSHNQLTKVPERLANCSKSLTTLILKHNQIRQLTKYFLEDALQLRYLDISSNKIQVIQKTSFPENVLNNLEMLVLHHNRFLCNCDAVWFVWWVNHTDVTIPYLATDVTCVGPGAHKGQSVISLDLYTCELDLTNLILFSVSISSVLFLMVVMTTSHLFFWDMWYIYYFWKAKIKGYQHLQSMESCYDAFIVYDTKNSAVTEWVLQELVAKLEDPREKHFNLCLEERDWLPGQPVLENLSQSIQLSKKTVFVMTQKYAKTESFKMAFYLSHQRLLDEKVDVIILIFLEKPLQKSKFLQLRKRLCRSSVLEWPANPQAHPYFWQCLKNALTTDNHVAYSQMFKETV

CT26 [2] = test: Antitumor activity against syngeneic mouse CT26 cells implanted in Balb/cAnNHsd mouse assessed as complete tumor regression with no relapse at 2.5 mg/kg, ip administered once a week for 4 weeks in presence of aPD1 antibody and measured twice weekly by digital caliper analysis; assay type: functional, organism-based
Outline: (§1)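 Syngeneic CT-26 tumors in mice. The TLR7 agonist was given at 0.5 or 2.5 mg/kg weekly for 4 doses (QWx4). It was combined with anti-PD1 antibody at 10 mg/kg IP, every 4 days for 7 doses (Q4Dx7). Tumor growth was followed, including 27 days after compound dosing stopped.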

[3] = Cytotoxicity against PHA-activated T-cells (unknown origin) assessed as inhibition of IL-2 induced cell proliferation measured after 72 hrs by MTS assay; assay type: toxicity, cell-based
Cytochrome P450 3A4 [4] = target: T2, Cytochrome P450 3A4 (Homo sapiens, UniProt P08684); test: Inhibition of CYP3A4 (unknown origin) using BFC as substrate preincubated with compound followed by substrate addition at 30 mins; assay type: ADME
Cytochrome P450 2C9 = Cytochrome P450 2C9 (Homo sapiens, UniProt P11712); test: Inhibition of CYP2C9 (unknown origin); assay type: ADME
Cytochrome P450 2C19 = Cytochrome P450 2C19 (Homo sapiens, UniProt P33261); test: Inhibition of CYP2C19 (unknown origin); assay type: ADME
Cytochrome P450 3A4 [5] = target: T2, Cytochrome P450 3A4; test: Inhibition of CYP3A4 (unknown origin) using BFC as substrate; assay type: ADME
[6] = Half life in nontumor bearing Balb/C mouse at 0.5 mg/kg; assay type: ADME, organism-based; conditions: in vivo
[7] = Metabolic stability in human liver microsomes assessed as compound remaining at 0.5 uM incubated for 10 mins in presence of NADPH by UV absorbance based assay; assay type: ADME, Microsome; conditions: read-out: Stability
Mus musculus = test: Immunostimulatory activity in nontumor bearing Balb/C mouse assessed as increase in IFNalpha production in serum at 0.5 to 1 mg/kg, iv measured after 2 hrs by ELISA; assay type: functional, organism-based; conditions: dose 0.5-1 mg/kg
Outline: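 Nontumor-bearing female Balb/C mice received a single 1 mg/kg dose. Serum IFNα was measured 2 h after administration, with N = 9 mice per group.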

[8] = Drug concentration in nontumor bearing Balb/C mouse at 0.5 mg/kg measured after 5 mins; assay type: ADME, organism-based; conditions: in vivo, read-out: Drug uptake
Cytochrome P450 2C8 = target: T3, Cytochrome P450 2C8 (Homo sapiens, UniProt P10632); test: Inhibition of CYP2C8 (unknown origin); assay type: ADME
T3 sequence (P10632 whole entry): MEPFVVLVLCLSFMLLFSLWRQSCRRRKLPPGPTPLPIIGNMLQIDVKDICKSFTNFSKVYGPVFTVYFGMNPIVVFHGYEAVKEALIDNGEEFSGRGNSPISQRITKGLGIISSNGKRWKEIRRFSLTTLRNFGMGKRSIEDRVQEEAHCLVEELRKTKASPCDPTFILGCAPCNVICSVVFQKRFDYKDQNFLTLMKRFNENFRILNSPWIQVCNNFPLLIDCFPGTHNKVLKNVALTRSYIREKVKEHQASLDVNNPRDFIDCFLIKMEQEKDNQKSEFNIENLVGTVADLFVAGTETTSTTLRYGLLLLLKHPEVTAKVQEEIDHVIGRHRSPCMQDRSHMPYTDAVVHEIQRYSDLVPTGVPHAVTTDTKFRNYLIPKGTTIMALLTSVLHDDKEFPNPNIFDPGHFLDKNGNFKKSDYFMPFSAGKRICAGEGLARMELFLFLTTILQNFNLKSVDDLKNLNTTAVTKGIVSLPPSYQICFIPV

CT26 [9] = test: Antitumor activity against syngeneic mouse CT26 cells implanted in ip dosed Balb/cAnNHsd mouse assessed as tumor growth delay administered once a week for 4 weeks in presence of aPD1 antibody and measured twice weekly by digital caliper analysis; assay type: functional, organism-based; conditions: dose 0.5-2.5 mg/kg; outline: as §1
Cytochrome P450 2D6 = Cytochrome P450 2D6 (Homo sapiens, UniProt P10635); test: Inhibition of CYP2D6 (unknown origin); assay type: ADME
Cytochrome P450 3A4 [10] = target: T2, Cytochrome P450 3A4; test: Inhibition of CYP3A4 (unknown origin) using BFC as substrate preincubated with compound followed by substrate addition at 5 mins; assay type: ADME

T2 sequence (P08684 whole entry): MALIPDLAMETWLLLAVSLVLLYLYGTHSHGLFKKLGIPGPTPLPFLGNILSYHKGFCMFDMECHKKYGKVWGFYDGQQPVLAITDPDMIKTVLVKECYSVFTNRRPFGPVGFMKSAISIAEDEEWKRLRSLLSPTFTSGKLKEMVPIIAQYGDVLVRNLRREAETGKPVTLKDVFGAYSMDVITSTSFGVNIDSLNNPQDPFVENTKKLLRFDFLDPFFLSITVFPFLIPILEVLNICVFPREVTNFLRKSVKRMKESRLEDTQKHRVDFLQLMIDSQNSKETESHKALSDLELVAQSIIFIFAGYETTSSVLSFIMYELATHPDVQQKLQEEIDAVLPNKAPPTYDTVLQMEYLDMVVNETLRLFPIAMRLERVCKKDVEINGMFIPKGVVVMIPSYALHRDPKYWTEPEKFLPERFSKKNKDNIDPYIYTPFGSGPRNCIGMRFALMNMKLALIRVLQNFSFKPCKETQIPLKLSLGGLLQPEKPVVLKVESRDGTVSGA
Chain of Cytochrome P450 2C9 (P11712 whole entry): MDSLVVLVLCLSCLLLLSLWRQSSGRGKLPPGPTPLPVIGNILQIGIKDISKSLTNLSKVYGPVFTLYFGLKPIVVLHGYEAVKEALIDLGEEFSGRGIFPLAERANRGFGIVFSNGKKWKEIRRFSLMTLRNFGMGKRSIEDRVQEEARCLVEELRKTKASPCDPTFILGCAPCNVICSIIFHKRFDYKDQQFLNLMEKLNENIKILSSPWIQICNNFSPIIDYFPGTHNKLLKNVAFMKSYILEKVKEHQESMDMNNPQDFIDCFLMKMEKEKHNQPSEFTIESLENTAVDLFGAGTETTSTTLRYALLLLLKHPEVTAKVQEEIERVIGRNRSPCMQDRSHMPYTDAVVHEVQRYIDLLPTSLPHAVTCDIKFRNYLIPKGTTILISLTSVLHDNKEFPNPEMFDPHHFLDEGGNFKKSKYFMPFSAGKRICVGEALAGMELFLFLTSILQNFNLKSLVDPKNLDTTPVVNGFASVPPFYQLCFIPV
Chain of Cytochrome P450 2D6 (P10635 whole entry): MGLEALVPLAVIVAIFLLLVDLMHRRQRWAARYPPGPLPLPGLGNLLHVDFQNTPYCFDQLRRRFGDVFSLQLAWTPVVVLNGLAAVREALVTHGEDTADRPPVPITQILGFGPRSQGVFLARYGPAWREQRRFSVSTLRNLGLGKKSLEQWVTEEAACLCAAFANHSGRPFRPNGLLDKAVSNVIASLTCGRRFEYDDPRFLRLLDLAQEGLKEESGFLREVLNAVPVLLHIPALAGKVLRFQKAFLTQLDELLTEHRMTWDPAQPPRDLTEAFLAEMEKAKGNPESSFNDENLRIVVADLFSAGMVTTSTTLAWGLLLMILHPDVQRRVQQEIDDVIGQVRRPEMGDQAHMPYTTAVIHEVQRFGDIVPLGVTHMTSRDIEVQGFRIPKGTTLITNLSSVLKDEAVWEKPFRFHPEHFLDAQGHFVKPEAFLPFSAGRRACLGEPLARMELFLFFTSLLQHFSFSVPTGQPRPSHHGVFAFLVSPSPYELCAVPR
Chain of Cytochrome P450 2C19 (P33261 whole entry): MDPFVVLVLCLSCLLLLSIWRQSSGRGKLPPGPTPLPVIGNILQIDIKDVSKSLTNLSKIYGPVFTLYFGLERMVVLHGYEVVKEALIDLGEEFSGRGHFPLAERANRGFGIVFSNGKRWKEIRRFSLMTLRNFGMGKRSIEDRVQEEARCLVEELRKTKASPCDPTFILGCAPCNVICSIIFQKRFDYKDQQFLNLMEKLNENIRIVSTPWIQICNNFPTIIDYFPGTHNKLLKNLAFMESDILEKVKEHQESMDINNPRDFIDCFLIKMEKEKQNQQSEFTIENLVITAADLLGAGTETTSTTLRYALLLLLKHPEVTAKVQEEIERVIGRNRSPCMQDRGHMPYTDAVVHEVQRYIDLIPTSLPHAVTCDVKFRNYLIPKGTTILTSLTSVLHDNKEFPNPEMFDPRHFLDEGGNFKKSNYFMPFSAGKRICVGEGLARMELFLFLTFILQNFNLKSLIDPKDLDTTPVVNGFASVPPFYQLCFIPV

SMILES: CCC[C@@H](CCO)Nc1nc(N)nc2cnn(Cc3ncc(C4CCN(C5CCOCC5)CC4)cc3OC)c12
- clearance [1]: 22 mL/min/kg
- EC50 (Toll-like receptor 7): 0.027 µM
- Activity (CT26 [2]): Active
- IC50 at 72 h [3]: > 25 µM
- IC50 (Cytochrome P450 3A4 [4]): > 20 µM
- IC50 (Cytochrome P450 2C9): > 20 µM
- IC50 (Cytochrome P450 2C19): > 20 µM
- IC50 (Cytochrome P450 3A4 [5]): > 20 µM
- half-life [6]: 6.9 h
- remaining at 10 min, 0.5 µM [7]: 86%
- Activity (Mus musculus): Active
- concentration at 5 min [8]: 266 nM
- IC50 (Cytochrome P450 2C8): > 20 µM
- Activity (CT26 [9]): Active
- IC50 (Cytochrome P450 2D6): > 20 µM
- IC50 (Cytochrome P450 3A4 [10]): > 20 µM
